{"source": "ChEMBL document CHEMBL1926594", "about": "“Molecular modeling studies, synthesis, configurational stability and biological activity of 8-chloro-2,3,5,6-tetrahydro-3,6-dimethyl-pyrrolo[1,2,3-de]-1,2,4-benzothiadiazine 1,1-dioxide” (Bioorg Med Chem, 2011)", "key": {"[1]": {"assay": "Chemical stability of compound assessed as compound hydrolysis at pH 2.2 at 37.5 degC after 90 mins", "type": "physicochemical", "settings": "buffer, pH 2.2, 1.5 h", "outline": "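(3*,6R) epimeric mixture held on reactor column in chloroacetate buffer (ionic strength 0.01, pH 2.20) at 37.5 °C for up to 90 min. Hydrolysis checked by the sf-BD-rHPLC method: Chiralcel OD-R separative column at 0 °C, water/acetonitrile 50:50 (v/v) eluent.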"}, "[2]": {"assay": "Configurational stability of compound assessed as half life using IAM column by stopped flow bidimensional recycling HPLC", "type": "physicochemical", "settings": "IAM column (stationary phase)", "outline": "(§1)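 sf-BD-rHPLC with an IAM-based reactor column. (3*,6R) epimers separated on Chiralcel OD-R at 0 °C using water/acetonitrile 50:50 (v/v). Trapped epimer interconverts at 37.5 °C in chloroacetate buffer pH 2.20 or phosphate buffer pH 7.00 (ionic strength 0.01), then is re-separated at 0 °C, n = 4. Forward, backward and equilibrium rate constants derived from peak areas.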"}, "[3]": {"assay": "Configurational stability of compound in water-acetonitrile assessed as forward equilibrium rate epimerization at 5 degC by dynamic HPLC analysis", "type": "physicochemical", "settings": "buffer", "outline": "(§2)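 Dynamic HPLC on the (3*,6R) epimeric mixture: isocratic Chiralcel OD-R column, water/acetonitrile 50:50 (v/v), run at temperatures of 5-37 °C. Sample at 100 μg/mL final, 20 μL injected, UV detection at 254 nm. Interconversion rate constants obtained from elution profiles by integration of the interconverting peak areas.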"}, "[4]": {"assay": "Configurational stability of compound in water-acetonitrile assessed as forward rate epimerization at 37 degC by dynamic HPLC analysis", "type": "physicochemical", "settings": "buffer", "outline": "as §2"}, "[5]": {"assay": "Configurational stability of compound in water-acetonitrile assessed as backward rate epimerization at 37 degC by dynamic HPLC analysis", "type": "physicochemical", "settings": "buffer", "outline": "as §2"}, "[6]": {"assay": "Configurational stability of compound assessed as half life using C-8 column by stopped flow bidimensional recycling HPLC", "type": "physicochemical", "settings": "C-8 column (stationary phase)", "outline": "(§3)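 Stopped-flow bidimensional recycling HPLC on the (3*,6R) epimeric mixture. Epimers separated on Chiralcel OD-R at 0 °C with water/acetonitrile 50:50 (v/v). One epimer is trapped on a Supelcosil LC-8 (C8) reactor column and epimerizes at 37.5 °C in chloroacetate buffer pH 2.20 or phosphate buffer pH 7.00 (ionic strength 0.01). Column recooled to 0 °C, epimers re-separated, n = 4. Rate constants from first-order reversible kinetics.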"}, "[7]": {"assay": "Configurational stability of compound in water-acetonitrile assessed as forward rate epimerization at 25 degC by dynamic HPLC analysis", "type": "physicochemical", "settings": "buffer", "outline": "as §2"}, "[8]": {"assay": "Configurational stability of compound in water-acetonitrile assessed as forward rate equilibrium epimerization at pH 2.2 using C-8 column by stopped flow bidimensional recycling HPLC", "type": "physicochemical", "settings": "buffer", "outline": "as §3"}, "[9]": {"assay": "Configurational stability of compound in water-acetonitrile assessed as forward rate equilibrium epimerization at pH 7 using C-8 column by stopped flow bidimensional recycling HPLC", "type": "physicochemical", "settings": "buffer", "outline": "as §3"}, "[10]": {"assay": "Configurational stability of compound in water-acetonitrile assessed as forward equilibrium rate epimerization at 37 degC by dynamic HPLC analysis", "type": "physicochemical", "settings": "buffer", "outline": "as §2"}, "[11]": {"assay": "Configurational stability of compound in water-acetonitrile assessed as forward rate epimerization at pH 7 using IAM column by stopped flow bidimensional recycling HPLC", "type": "physicochemical", "settings": "artificial membrane", "outline": "as §1"}, "[12]": {"assay": "Configurational stability of compound in water-acetonitrile assessed as forward rate epimerization at pH 2.2 using IAM column by stopped flow bidimensional recycling HPLC", "type": "physicochemical", "settings": "artificial membrane", "outline": "as §1"}, "[13]": {"assay": "Configurational stability of compound in water-acetonitrile assessed as backward rate equilibrium epimerization at pH 7 using IAM column by stopped flow bidimensional recycling HPLC", "type": "physicochemical", "settings": "artificial membrane", "outline": "as §1"}, "[14]": {"assay": "Configurational stability of compound in water-acetonitrile assessed as backward rate epimerization at pH 7 using C-8 column by stopped flow bidimensional recycling HPLC", "type": "physicochemical", "settings": "buffer", "outline": "as §3"}, "[15]": {"assay": "Configurational stability of compound in water-acetonitrile assessed as backward rate epimerization at 25 degC by dynamic HPLC analysis", "type": "physicochemical", "settings": "buffer", "outline": "as §2"}, "DIV7-10": {"test_system": "DIV7-10", "assay": "Positive allosteric modulation activity at AMPA receptor in Sprague-Dawley rat cortical neuronal DIV7-10 cells assessed as increase in kainate induced currents at 100 uM by patch clamp electrophysiological method", "type": "cell-based", "outline": "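Cortical neurons from newborn Sprague–Dawley rats: trypsin-dispersed, plated on poly-L-lysine and switched to BME/Neurobasal with B27 after 24 h, with 1 µM Ara-C added at DIV5. Whole-cell voltage-clamp at room temperature on DIV7-10 cells. Kainate-evoked currents recorded with co-application of epimeric mixture at 100 µM. Potentiation given as mean ± SE, n = 4.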"}, "[16]": {"assay": "Configurational stability of compound in water-acetonitrile assessed as forward equilibrium rate epimerization at 25 degC by dynamic HPLC analysis", "type": "physicochemical", "settings": "buffer", "outline": "as §2"}, "[17]": {"assay": "Configurational stability of compound in water-acetonitrile assessed as forward rate epimerization at pH 2.2 using C-8 column by stopped flow bidimensional recycling HPLC", "type": "physicochemical", "settings": "buffer", "outline": "as §3"}, "[18]": {"assay": "Configurational stability of compound in water-acetonitrile assessed as backward rate epimerization at pH 7 using IAM column by stopped flow bidimensional recycling HPLC", "type": "physicochemical", "settings": "artificial membrane", "outline": "as §1"}, "[19]": {"assay": "Configurational stability of compound in water-acetonitrile assessed as backward rate epimerization at pH 2.2 using C-8 column by stopped flow bidimensional recycling HPLC", "type": "physicochemical", "settings": "buffer", "outline": "as §3"}, "[20]": {"assay": "Configurational stability of compound in water-acetonitrile assessed as backward rate epimerization at pH 2.2 using IAM column by stopped flow bidimensional recycling HPLC", "type": "physicochemical", "settings": "artificial membrane", "outline": "as §1"}, "[21]": {"assay": "Configurational stability of compound in water-acetonitrile assessed as forward rate equilibrium epimerization at pH 2.2 using IAM column by stopped flow bidimensional recycling HPLC", "type": "physicochemical", "settings": "artificial membrane", "outline": "as §1"}, "[22]": {"assay": "Configurational stability of compound in water-acetonitrile assessed as forward rate equilibrium epimerization at pH 7 using IAM column by stopped flow bidimensional recycling HPLC", "type": "physicochemical", "settings": "artificial membrane", "outline": "as §1"}, "[23]": {"assay": "Configurational stability of compound in water-acetonitrile assessed as backward rate equilibrium epimerization at pH 2.2 using IAM column by stopped flow bidimensional recycling HPLC", "type": "physicochemical", "settings": "artificial membrane", "outline": "as §1"}, "[24]": {"assay": "Configurational stability of compound in water-acetonitrile assessed as backward rate equilibrium epimerization at pH 7 using C-8 column by stopped flow bidimensional recycling HPLC", "type": "physicochemical", "settings": "buffer", "outline": "as §3"}, "[25]": {"assay": "Configurational stability of compound in water-acetonitrile assessed as backward rate equilibrium epimerization at pH 2.2 using C-8 column by stopped flow bidimensional recycling HPLC", "type": "physicochemical", "settings": "buffer", "outline": "as §3"}, "[26]": {"assay": "Configurational stability of compound in water-acetonitrile assessed as forward rate epimerization at 5 degC by dynamic HPLC analysis", "type": "physicochemical", "settings": "buffer", "outline": "as §2"}, "[27]": {"assay": "Configurational stability of compound in water-acetonitrile assessed as forward rate epimerization at pH 7 using C-8 column by stopped flow bidimensional recycling HPLC", "type": "physicochemical", "settings": "buffer", "outline": "as §3"}, "[28]": {"assay": "Configurational stability of compound in water-acetonitrile assessed as backward rate epimerization at 5 degC by dynamic HPLC analysis", "type": "physicochemical", "settings": "buffer", "outline": "as §2"}}, "data": [{"compound": "CC1CN2c3c1cc(Cl)cc3S(=O)(=O)NC2C", "note": "(stereo not given)", "values": [{"measurement": "Stability", "setting": "[1]", "result": "Stable"}]}, {"compound": "CC1NS(=O)(=O)c2cc(Cl)cc3c2N1C[C@@H]3C", "note": "(mixture of isomers)", "values": [{"measurement": "half-life", "setting": "[2]", "result": 10, "unit": "min"}, {"measurement": "K", "setting": "[3]", "result": 0.23, "unit": "×10⁻⁴ /s"}, {"measurement": "K", "setting": "[4]", "result": 1.28, "unit": "×10⁻⁴ /s"}, {"measurement": "K", "setting": "[5]", "result": 0.71, "unit": "×10⁻⁴ /s"}, {"measurement": "half-life", "setting": "[6]", "result": 10, "unit": "min"}, {"measurement": "K", "setting": "[7]", "result": 1.11, "unit": "×10⁻⁴ /s"}, {"measurement": "K", "setting": "[8]", "result": 6.68, "unit": "×10⁻⁴ /s"}, {"measurement": "K", "setting": "[9]", "result": 5.9, "unit": "×10⁻⁴ /s"}, {"measurement": "K", "setting": "[10]", "result": 1.99, "unit": "×10⁻⁴ /s"}, {"measurement": "K", "setting": "[11]", "result": 5.3, "unit": "×10⁻⁴ /s"}, {"measurement": "K", "setting": "[12]", "result": 6.68, "unit": "×10⁻⁴ /s"}, {"measurement": "K", "setting": "[13]", "result": 8.93, "unit": "×10⁻⁴ /s"}, {"measurement": "K", "setting": "[14]", "result": 2.34, "unit": "×10⁻⁴ /s"}, {"measurement": "K", "setting": "[15]", "result": 0.76, "unit": "×10⁻⁴ /s"}, {"measurement": "Activity", "setting": "DIV7-10", "result": 112, "unit": "%"}, {"measurement": "K", "setting": "[16]", "result": 1.87, "unit": "×10⁻⁴ /s"}, {"measurement": "K", "setting": "[17]", "result": 4.61, "unit": "×10⁻⁴ /s"}, {"measurement": "K", "setting": "[18]", "result": 2.75, "unit": "×10⁻⁴ /s"}, {"measurement": "K", "setting": "[19]", "result": 2.26, "unit": "×10⁻⁴ /s"}, {"measurement": "K", "setting": "[20]", "result": 3.48, "unit": "×10⁻⁴ /s"}, {"measurement": "K", "setting": "[21]", "result": 10.7, "unit": "×10⁻⁴ /s"}, {"measurement": "K", "setting": "[22]", "result": 7.2, "unit": "×10⁻⁴ /s"}, {"measurement": "K", "setting": "[23]", "result": 9.63, "unit": "×10⁻⁴ /s"}, {"measurement": "K", "setting": "[24]", "result": 7.77, "unit": "×10⁻⁴ /s"}, {"measurement": "K", "setting": "[25]", "result": 6.52, "unit": "×10⁻⁴ /s"}, {"measurement": "K", "setting": "[26]", "result": 0.17, "unit": "×10⁻⁴ /s"}, {"measurement": "K", "setting": "[27]", "result": 4.49, "unit": "×10⁻⁴ /s"}, {"measurement": "K", "setting": "[28]", "result": 0.06, "unit": "×10⁻⁴ /s"}]}, {"compound": "CC1NS(=O)(=O)c2cc(Cl)cc3c2N1C[C@H]3C", "note": "(mixture of isomers)", "values": [{"measurement": "Activity", "setting": "DIV7-10", "result": 250, "unit": "%"}]}]}
